Laboratory results: ChEMBL document CHEMBL3085643, “Synthesis and evaluation in monkey of [(18)F]4-fluoro-N-methyl-N-(4-(6-(methylamino)pyrimidin-4-yl)thiazol-2-yl)benzamide ([(18)F]FIMX): a promising radioligand for PET imaging of brain metabotropic glutamate receptor 1 (mGluR1)” (J Med Chem, 2013)

Test system: Brain
Test: Biodistribution in iv dosed rhesus monkey brain measured at 90 mins by PET analysis relative to control
Type: ADME, organism-based, Macaca mulatta
Conditions: in vivo, 1.5 h
How it was run: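 Baseline scans in rhesus monkey given the [18F] radioligand i.v. (4.6–6.58 mCi; specific activity 1.67–4.18 Ci/μmol at injection). Ketamine 10 mg/kg i.m. induction, then 1.6% isoflurane/98.4% O2, with the head in a stereotaxic frame. microPET Focus 220 scanning for 120 min in 33 frames (30 s–5 min). Regional uptake, including isocontour-delineated cerebellar grey matter, expressed as SUV.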

In the case of CC(C)Nc1cc(-c2csc(N(C)C(=O)c3ccc([18F])cc3)n2)ncn1, the Drug uptake is reported as 17%.
